This is a sample that favours compounds with a hit; in the whole collection about 0.83% have one here.
RGS16-Gao: modulators of RGS16 binding to Galphao, primary screen, biochemical, human proteins, multiplexed bead flow cytometry | bead-based flow cytometry RGS16-Galphao binding, fluorescence; actives lie on both sides | binding response (% of control), % at 10 µM | 0.38% of 220,000 active | AID 1441, 2008;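 further: Galphao activated by GDP with aluminum fluoride before binding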
RGS7-Gao: RGS7-Galphao binding modulators, primary screen, biochemical, multiplexed bead flow cytometry; Guanine nucleotide-binding protein G(o) subunit alpha (Homo sapiens), P09471; actives lie on both sides; binding response (% of control), % at 10 µM; 0.35% of 220,000 active; AID 1439, 2008; in the data active means binding response below about 49% or above about 150%; inconclusive means no clear call, values can overlap the other calls; inactive means in between;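 further: fluorescent Galphao held in activated GDP-AlF4 state binding bead-coupled RGS7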
RGS8-Gao reg: RGS8-Galphao binding modulators, primary screen, biochemical, multiplexed bead flow cytometry; 0.34% of 220,000 active; Guanine nucleotide-binding protein G(o) subunit alpha (Homo sapiens), P09471; response (percent of control binding), % at 10 µM; actives lie on both sides; in the data active means response below about 60% or above about 140%; inactive means in between;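 further: Galphao activated as the GDP aluminium fluoride complex binding bead-coupled RGS8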
ABCG2 inh: ABCG2 efflux pump inhibitors, primary screen, multiplex with ABCB1, IgMXP3 cells, flow cytometry. 0.1% of 190,000 active. Broad substrate specificity ATP-binding cassette transporter ABCG2 (Homo sapiens), Q9UNQ0. AID 1325, 2008. JC-1 efflux. inhibition, % at 6.6 µM;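 active means inhibition above 80%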;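 further: 0% = DMSO and 100% = nicardipine control wells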
Target sequence (Q9UNQ0 whole entry, looked up): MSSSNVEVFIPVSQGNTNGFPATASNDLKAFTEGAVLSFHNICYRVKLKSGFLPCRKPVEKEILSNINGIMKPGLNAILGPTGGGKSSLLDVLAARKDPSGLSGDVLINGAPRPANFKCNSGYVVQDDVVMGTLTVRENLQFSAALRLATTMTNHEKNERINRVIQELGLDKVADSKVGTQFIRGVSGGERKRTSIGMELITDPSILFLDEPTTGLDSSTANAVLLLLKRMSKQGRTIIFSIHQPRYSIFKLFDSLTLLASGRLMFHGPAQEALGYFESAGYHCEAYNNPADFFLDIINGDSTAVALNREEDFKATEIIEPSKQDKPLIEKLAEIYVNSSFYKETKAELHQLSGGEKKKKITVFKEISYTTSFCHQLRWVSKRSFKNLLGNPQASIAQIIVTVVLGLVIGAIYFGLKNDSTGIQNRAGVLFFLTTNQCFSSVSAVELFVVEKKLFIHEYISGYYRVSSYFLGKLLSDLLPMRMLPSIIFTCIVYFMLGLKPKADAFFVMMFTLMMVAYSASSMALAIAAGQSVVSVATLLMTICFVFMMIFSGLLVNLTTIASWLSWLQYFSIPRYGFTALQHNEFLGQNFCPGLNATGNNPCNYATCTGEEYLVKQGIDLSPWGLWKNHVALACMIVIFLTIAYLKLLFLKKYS
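Read-out basis: Efflux inhibition in percent versus controls | Test system: ABCG2 IgMXP3 and barcoded ABCB1 CCRF-Adr cell mix | Quantity: 3 million cells/mL in well | Schedule: 10 min at 25 °C | Control set: Nicardipine as high control, DMSO as low control | Reagent: JC-1 as fluorescent efflux pump substrate | Signal: Flow cytometry of retained JC-1 fluorescence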
ABCB1 inh: ABCB1 efflux pump inhibitors, primary screen, cell-based, multiplex, flow cytometry, ABCG2 counter-screen | ATP-dependent translocase ABCB1 (Homo sapiens), P08183 | CCRF-Adr cells, JC-1 efflux | inhibition, % at 6.6 µM | 0.067% of 190,000 active; in the data active means inhibition above about 40%;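 further: 0% = vehicle and 100% = reference inhibitor; higher value means more JC-1 retained so stronger ABCB1 efflux block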
RGS4-Gao reg: modulators of RGS4 binding to Galphao, primary screen, biochemical, multiplexed bead flow cytometry; Guanine nucleotide-binding protein G(o) subunit alpha (Homo sapiens), P09471; actives lie on both sides; binding response (% of control), % at 10 µM; 0.33% of 220,000 active; in the data active means binding response below about 49% or above about 150%; inactive means in between;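 further: fluorescent Galphao activated with aluminum fluoride binding bead-coupled RGS4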
RGS4-Gao HTS: modulators of RGS–Galpha-o binding, primary screen, biochemical, multiplexed beads, flow cytometry, RGS4/7/8/16/19; 99% of 1,600 active; RGS4–Galpha-o binding response, % at 10 µM; shares compounds with RGS16-Gao; multiplexed bead flow cytometry;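 further: fluorescently labeled Galpha-o bound to GDP with aluminium fluoride binding biotinylated RGS beads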
Avidin counter: disruption of biotin probe capture by avidin, counter-screen for RGS protein interaction modulators, biochemical, flow cytometry, bead-based; shares compounds with RGS16-Gao; AID 1783, 2009; inhibition, % at 10 µM; streptavidin beads, fluorescein-biotin binding; 1,700 tested, under 10 active;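 active means inhibition above 50%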;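 further: median green fluorescence of gated singlet beads compared with DMSO control wells; 0% = DMSO wells and 100% = complete loss of bead fluorescence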
RGS8-Gao confirm: RGS8-Galphao binding modulators, confirmation, biochemical, multiplexed bead flow cytometry, single concentration | shares compounds with RGS16-Gao | bead-based flow cytometry RGS8-Galphao binding, fluorescence; actives lie on both sides | binding response (% of control), % at 10 µM | 3% of 1,700 active; in the data active means binding response below about 72% or above about 130%; inactive means in between;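 further: Galphao activated as GDP AlF4 complex before binding bead RGS8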
RGS7-Gao confirm: RGS7-Galphao binding modulators, confirmation, biochemical, multiplexed bead flow cytometry, single concentration. shares compounds with RGS16-Gao. 7.8% of 1,700 active. response (percent of control binding), % at 10 µM. bead-based flow cytometry RGS7-Galphao binding; actives lie on both sides; in the data active means response below about 75% or above about 130%; inactive means in between;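 further: fluorescent Galphao activated with GDP and aluminum fluoride binding bead-coupled RGS7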
RGS16-Gao single: modulators of RGS16-Galphao protein binding, confirmation, biochemical, single concentration, multiplexed bead flow cytometry; bead-based flow cytometry; actives lie on both sides; 4% of 1,700 active; shares compounds with RGS16-Gao; AID 1838, 2009; response (% of control binding), % at 10 µM; in the data active means response below about 74% or above about 130%; inactive means in between;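 further: Galphao activated as the GDP aluminium fluoride complex binding bead-coupled RGS16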
RGS4-Gao confirm: modulators of RGS4-Galphao protein binding, confirmation, biochemical, single concentration, multiplexed bead flow cytometry; shares compounds with RGS16-Gao; actives lie on both sides; binding response (% of control), % at 10 µM; 4% of 1,700 active; AID 1840, 2009; in the data active means binding response below about 74% or above about 130%; inactive means in between
RGS19-Gao conf: regulators of RGS19-Galphao binding, confirmation, biochemical, single point, multiplexed bead flow cytometry; shares compounds with RGS16-Gao; bead-based flow cytometry RGS19-Galphao binding; actives lie on both sides; response (percent of control binding), % at 10 µM; 5% of 1,700 active; in the data active means response below about 50% or above about 160%; inactive means in between;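 further: 100% = no compound control and 0% = blank background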
* hit, by the source's call; [ ] = another dose, or the depositor's remark. Unless noted, how the calls were made is not given here.

`CCCCC(C(=O)O)C(C)CC(=O)NNC(=O)c1ccco1` (stereo not given) gave RGS16-Gao 107, RGS7-Gao 102, RGS8-Gao reg 103, ABCG2 inh -2, ABCB1 inh 1 and RGS4-Gao reg 104.
`Cc1nnsc1C(=O)N1CCC(CO)(Cc2ccccc2Cl)CC1` gave RGS16-Gao 101, RGS7-Gao inconclusive, RGS8-Gao reg 102 and RGS4-Gao reg 103.
COc1ccc(/C=C(/CC(=O)NCc2ccc(Cl)cc2)c2nc3ccccc3s2)cc1 was read as RGS16-Gao 110, RGS7-Gao 102, RGS8-Gao reg 103, ABCG2 inh 6, ABCB1 inh 4 and RGS4-Gao reg 102.
CCOc1ccc(C(CC(=O)O)NC(=O)COc2ccccc2OC)cc1OC (stereo not given) was read as RGS16-Gao 97, RGS7-Gao 100, RGS8-Gao reg 100, ABCG2 inh 0, ABCB1 inh 0 and RGS4-Gao reg 103.
Screening CCCC1=C(C(=O)OCC)C(c2c(C)nn(-c3ccccc3)c2Cl)C(C#N)=C(N)O1 (stereo not given) returned RGS16-Gao 86, RGS7-Gao 98, RGS8-Gao reg 95, ABCG2 inh 0, ABCB1 inh 1 and RGS4-Gao reg 101.
CC1CC(OCC(O)C[N+]2(C)CCOCC2)CC(C)(C)C1 (stereo not given) was read as RGS16-Gao 17*, RGS7-Gao 21*, RGS8-Gao reg 30*, ABCG2 inh 0, ABCB1 inh 0, RGS4-Gao reg 22*, Avidin counter 0, RGS8-Gao confirm 108, RGS7-Gao confirm 106, RGS16-Gao single 109, RGS4-Gao confirm 105 and RGS19-Gao conf 109.
For CSC(=S)N(C)C1CCS(=O)(=O)C1 (stereo not given) the results were RGS16-Gao 25*, RGS7-Gao 86, RGS8-Gao reg 67, ABCG2 inh 0, ABCB1 inh 0, RGS4-Gao reg 87, RGS4-Gao HTS 87*, Avidin counter 0, RGS8-Gao confirm 107, RGS7-Gao confirm 105, RGS16-Gao single 94, RGS4-Gao confirm 102 and RGS19-Gao conf 54.
For Cc1ccc(S(=O)(=O)NCCc2nnc3ccc(SCC(=O)Nc4nc(C)cs4)nn23)cc1 the results were RGS16-Gao 102, RGS7-Gao 99, RGS8-Gao reg 101, ABCG2 inh 4, ABCB1 inh 2 and RGS4-Gao reg 102.
For Nc1cccnc1Sc1ccc([N+](=O)[O-])cn1 the results were RGS16-Gao -30, RGS7-Gao 5.8*, RGS8-Gao reg 5.6*, ABCG2 inh 0, ABCB1 inh 0, RGS4-Gao reg 4.3*, Avidin counter -2, RGS8-Gao confirm 91, RGS7-Gao confirm 131*[activator], RGS16-Gao single 94, RGS4-Gao confirm 105 and RGS19-Gao conf 95.
For COC(=O)c1ccccc1NS(=O)(=O)c1ccc(F)cc1 the results were RGS16-Gao 104, RGS7-Gao 101, RGS8-Gao reg 100, ABCG2 inh 7, ABCB1 inh 1 and RGS4-Gao reg 99.
`Cc1cccc(NC(=O)CSc2nc3nc4c(cc3c(=O)n2-c2ccccc2)CCCC4)c1` gave RGS16-Gao 104, RGS7-Gao 101, RGS8-Gao reg 100, ABCG2 inh 3, ABCB1 inh 6 and RGS4-Gao reg 99.
Screening Cc1ccc(S(=O)(=O)N2CCC(C(=O)N3CCC[C@H]3C(=O)NC3CCS(=O)(=O)C3)CC2)cc1 (stereo not given in full) returned RGS16-Gao -65*, RGS7-Gao 90, RGS8-Gao reg 79, ABCG2 inh 0, ABCB1 inh 0, RGS4-Gao reg 85, RGS4-Gao HTS 85*, Avidin counter 0, RGS8-Gao confirm 101, RGS7-Gao confirm 98, RGS16-Gao single 98, RGS4-Gao confirm 99 and RGS19-Gao conf 112.
`CCCNC(=O)c1ccc(CN2CCc3ccccc3C2)cc1` gave RGS16-Gao 21*, RGS7-Gao 22*, RGS8-Gao reg 34*, ABCG2 inh 1, ABCB1 inh 0, RGS4-Gao reg 16*, Avidin counter 0, RGS8-Gao confirm 98, RGS7-Gao confirm 100, RGS16-Gao single 100, RGS4-Gao confirm 98 and RGS19-Gao conf 102.
`CC1(C)Cc2c(sc(NC(=O)c3ccco3)c2C#N)CO1` gave RGS16-Gao -105*, RGS7-Gao -35*, RGS8-Gao reg 2.6*, ABCG2 inh 4, ABCB1 inh 0, RGS4-Gao reg -105*, Avidin counter 2, RGS8-Gao confirm 101, RGS7-Gao confirm 103, RGS16-Gao single 102, RGS4-Gao confirm 102 and RGS19-Gao conf 99.
For CSCCC(NC(=O)C1CCCCC1)c1nc2ccccc2[nH]1 (stereo not given) the results were RGS4-Gao reg 147, Avidin counter -1, RGS8-Gao confirm 101, RGS7-Gao confirm 104, RGS16-Gao single 102, RGS4-Gao confirm 105 and RGS19-Gao conf 149.
